In ChEMBL document CHEMBL1155413, “Synthesis and evaluation of a library of 2,5-bisdiamino-benzoquinone derivatives as probes to modulate protein-protein interactions in prions” (Bioorg Med Chem Lett, 2010):

Tests used:
Assay type in all cases: cell-based
[1] = Cytotoxicity against mouse ScGT1 cells at 1 uM after 5 days by calcein-AM staining; settings: scgt1, 120 h
Summary of the method: (§1)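 ScGT1 cells in DMEM + 10% FBS, plated at 25000 cells per well. Compounds dissolved in 100% DMSO and diluted in PBS, then added at 1 nM–10 μM for 5 days at 37 °C, 5% CO₂. Viability read by Calcein-AM fluorescence on a plate reader as percent viable cells vs untreated control; LC₅₀ taken as the 50% lethal concentration.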

ScGT1 = assay: Antiprion activity against scrapie prion protein replication in mouse ScGT1 cells assessed as inhibition of formation of PrPSc from PrPc after 5 days by western-blot analysis; parameters: concentration or dose not given beside the values; settings: dose or concentration not given here
Summary of the method: (§2)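 ScGT1 cells in DMEM + 10% FBS, split 1:10 into Petri dishes and grown 2 days at 37 °C, 5% CO₂. Compounds added at non-toxic concentrations from 0.1 nM upward and left 5 days. Proteins then extracted, quantified, digested with proteinase K and Western-blotted. Densitometry of PK-resistant PrP gives percent remaining vs untreated cells; EC₅₀ taken as the concentration for half-maximal inhibition.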

[2] = Cytotoxicity against mouse ScGT1 cells at after 5 days by calcein-AM staining; settings: read-out: LC50; summary of the method: as §1
[3] = Antiprion activity against scrapie prion protein replication in mouse ScGT1 cells assessed as inhibition of formation of PrPSc from PrPc […] after 5 days by western-blot analysis; settings: ScGT1, 120 h; summary of the method: as §2

SMILES	Activity [1] [%]	inhibition (ScGT1) [%]	CC50 at 120 h [2] [nM]	EC50 [3] [nM]
COC(=O)[C@H](C)NC1=C(Cl)C(=O)C(N[C@@H](CCCNC(=N)N[N+](=O)[O-])C(=O)OC)=C(Cl)C1=O	81.4	0.23	–	–
COC(=O)[C@H](C)NC1=C(Cl)C(=O)C(N[C@@H](Cc2ccccc2)C(=O)OC)=C(Cl)C1=O	68.4	73.2	2400	870
CC[C@H](C)[C@@H](NC1=C(Cl)C(=O)C(N[C@@H](C)C(=O)OC)=C(Cl)C1=O)C(=O)OC	88.2	6.6	–	–
COC(=O)[C@H](C)NC1=C(Br)C(=O)C(N[C@@H](CCCCNC(=O)OC(C)(C)C)C(=O)OC)=C(Br)C1=O	52.3	–	–	–
COC(=O)[C@H](C)NC1=C(Br)C(=O)C(N[C@@H](CCSC)C(=O)OC)=C(Br)C1=O	96.1	11.4	–	–
COC(=O)[C@H](C)NC1=C(Cl)C(=O)C(N[C@@H](CCCCNC(=O)OC(C)(C)C)C(=O)OC)=C(Cl)C1=O	40.7	–	–	–
COC(=O)[C@H](C)NC1=C(Cl)C(=O)C(N[C@@H](Cc2c[nH]c3ccccc23)C(=O)OC)=C(Cl)C1=O	96	0.25	–	7700
COC(=O)[C@H](C)NC1=C(Br)C(=O)C(N[C@@H](C)C(=O)OC)=C(Br)C1=O	91.2	0.29	–	–
COC(=O)[C@H](C)NC1=C(Br)C(=O)C(N[C@@H](Cc2ccccc2)C(=O)OC)=C(Br)C1=O	80.2	18.1	–	3600
COC(=O)[C@H](C)NC1=C(Br)C(=O)C(N[C@@H](Cc2c[nH]c3ccccc23)C(=O)OC)=C(Br)C1=O	65.9	0.43	–	–
COC(=O)[C@H](C)NC1=C(Cl)C(=O)C(N[C@@H](C)C(=O)OC)=C(Cl)C1=O	71.6	0.36	–	–
COC(=O)[C@H](C)NC1=C(Cl)C(=O)C(N[C@@H](CCSC)C(=O)OC)=C(Cl)C1=O	95.5	4.8	–	–
CC[C@H](C)[C@@H](NC1=C(Br)C(=O)C(N[C@@H](C)C(=O)OC)=C(Br)C1=O)C(=O)OC	91.3	28.1	–	–
COC(=O)[C@H](C)NC1=C(Br)C(=O)C(N[C@@H](CCCNC(=N)N[N+](=O)[O-])C(=O)OC)=C(Br)C1=O	74.1	0.31	–	–
